From ChEMBL document CHEMBL1124354, “Potential antiatherosclerotic agents. 6. Hypocholesterolemic trisubstituted urea analogues” (J Med Chem, 1989) come the findings set out here.

The target of the first assay is T1, Sterol O-acyltransferase 1 (Rattus norvegicus) (UniProt O70536).
T1 sequence (whole entry): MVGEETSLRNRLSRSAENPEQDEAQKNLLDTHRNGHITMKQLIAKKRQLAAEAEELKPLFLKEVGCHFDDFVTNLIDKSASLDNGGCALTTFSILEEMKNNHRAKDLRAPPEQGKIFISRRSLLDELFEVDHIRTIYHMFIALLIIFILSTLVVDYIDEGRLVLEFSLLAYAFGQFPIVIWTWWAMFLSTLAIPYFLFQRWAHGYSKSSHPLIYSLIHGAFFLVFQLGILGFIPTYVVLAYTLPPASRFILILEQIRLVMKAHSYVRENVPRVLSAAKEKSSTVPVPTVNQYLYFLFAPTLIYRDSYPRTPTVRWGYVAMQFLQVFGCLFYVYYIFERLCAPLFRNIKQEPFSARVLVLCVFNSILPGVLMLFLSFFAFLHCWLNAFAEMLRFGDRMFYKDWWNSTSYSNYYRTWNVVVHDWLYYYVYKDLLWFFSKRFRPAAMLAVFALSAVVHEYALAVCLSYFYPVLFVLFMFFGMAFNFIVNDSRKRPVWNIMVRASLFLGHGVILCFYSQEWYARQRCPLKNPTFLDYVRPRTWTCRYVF
Nature of the assay: In vitro percentage inhibition against Acyl coenzyme A:cholesterol acyltransferase derived from rat adrenals. More on the design: concentration or dose not given beside the values. The conditions noted are these: concentration not given here. The essentials: (§1)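 Rat adrenal 1000g supernatant (microsomal ACAT) in 0.2 M KH2PO4 pH 7.4 with BSA; test compound at final 5.2 µg/mL, preincubated 37 °C 10 min; [14C]oleoyl-CoA (0.4 µCi) added, 37 °C 30 min. Cholesteryl ester separated by TLC, scintillation counted; mean percent inhibition against compound-free control.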
What is called inhibition is the drop in the measured response relative to a control, in per cent. For the compound `Cc1cccc(Cl)c1NC(=O)N(Cc1ccccc1)Cc1ccccc1`, the inhibition was found to be 84%.
Same read-out and setting: as for `CCCCN(CCC12CC3CC(CC(C3)C1)C2)C(=O)Nc1ccc(C)cc1C`, the figure is 56%; as for `CCCCC(CC)CN(CC(CC)CCCC)C(=O)Nc1ccc(C)cc1C` (stereo not given), 86%; as for `CCCCN(CCCC)C(=O)Nc1ccc(I)cc1`, 83%.
With `CCCCN(CCC(c1ccccc1)c1ccccc1)C(=O)Nc1ccc(C)cc1C`, the inhibition came out at 53%.
On the same count and under the same terms, the result for `O=C(Nc1ccc(Cl)c(Cl)c1)N(Cc1ccccc1)Cc1ccccc1` reads 95%; that for `O=C(Nc1cc(F)ccc1F)N(Cc1ccccc1)Cc1ccccc1`, 72%; that for `Cc1ccc(NC(=O)NCc2ccccc2)c(C)c1`, 35%.
Same read-out and setting: as for `CCCCCCCCCN(CCCCCCCCC)C(=O)Nc1ccc(C)cc1C`, the figure is 90%; as for `CCc1cccc(C)c1NC(=O)N(Cc1ccccc1)Cc1ccccc1`, 74%.
On the same count and under the same terms, as for `CCCCN(Cc1ccccc1)C(=O)Nc1cc(Cl)c(N)c(Cl)c1`, the figure is 61%; as for `CCCCCCCCCCCN(CCCCCCCCCCC)C(=O)Nc1ccc(C)cc1C`, 49%; as for `CCCCN(CCCC)C(=O)Nc1ccc([N+](=O)[O-])cc1Cl`, 87%.
In the case of `CCCCCCCC/C=C/CCCCCCCCN(Cc1ccc(CCCC)cc1)C(=O)Nc1ccc(C)cc1C` (stereo in doubt; 160), the inhibition amounted to 42%.
The same measure, in the same setting: as for `O=C(Nc1ccc(Cl)cc1Cl)N(Cc1ccccc1)Cc1ccccc1`, the figure is 83%; as for `O=C(Nc1cccc(Cl)c1Cl)N(Cc1ccccc1)Cc1ccccc1`, 80%.
Still for that read-out and setting: as for `O=C(Nc1cc(Cl)ccc1Cl)N(Cc1ccccc1)Cc1ccccc1`, the figure is 82%; as for `Cc1ccc(Cl)cc1NC(=O)NCc1ccccc1`, 33%; as for `CCC(C)N(C(=O)Nc1ccc(C)cc1C)C(C)CC` (stereo not given), 78%.
For `CCCCN(CCCC)C(=O)Nc1ccc(C(C)=O)cc1`, the inhibition came out at 55%.
Consider `CSc1ccc(NC(=O)N(Cc2ccccc2)Cc2ccccc2)cc1`, for which the inhibition came out at 67%.
The same measure, in the same setting: as for `Cc1ccc(C)c(NC(=O)N(Cc2ccccc2)Cc2ccccc2)c1`, the figure is 89%.
On the same count and under the same terms, the result for `CCCCN(CCCCC1CCCCC1)C(=O)Nc1ccc(C)cc1C` reads 40%.
Turning to `CCCCN(CCCC)C(=O)Nc1cccc(Cl)c1Cl`, the inhibition was found to be 85%.
For `COc1ccccc1NC(=O)N(Cc1ccccc1)Cc1ccccc1`, the inhibition amounted to 91%.
Same read-out and setting: as for `CCCCN(CCCC)C(=O)Nc1ccc([N+](=O)[O-])cc1`, the figure is 75%.
Same read-out and setting: the result for `Cc1cccc(C)c1NC(=O)N(Cc1ccccc1)Cc1ccccc1` reads 56%.
In the case of `CCCCN(CC(C)(c1ccccc1)c1ccccc1)C(=O)Nc1ccc(C)cc1C`, the inhibition turned out to be 97%.
As to `CCN(C(=O)Nc1ccccc1C)c1ccccc1`, the inhibition is 9%.
Still for that read-out and setting: the result for `CN(C(=O)Nc1cc(Cl)ccc1Cl)c1ccccc1` reads 48%.
Still for that read-out and setting: as for `CCCCN(Cc1ccccc1)C(=O)Nc1ccccc1[N+](=O)[O-]`, the figure is 37%.
On the same count and under the same terms, the result for `CCc1cccc(CC)c1NC(=O)N(Cc1ccccc1)Cc1ccccc1` reads 72%; that for `O=C(Nc1ccc(Cl)c(C(F)(F)F)c1)N(Cc1ccccc1)Cc1ccccc1`, 92%; that for `O=C(Nc1c(Cl)cccc1Cl)N(Cc1ccccc1)Cc1ccccc1`, 89%.
Regarding `CCCCN(CCCC)C(=O)Nc1ccc(C)c(C)c1`, the inhibition stood at 49%.
For `CCCCN(CC(c1ccccc1)C1CCCCC1)C(=O)Nc1ccc(C)cc1C` (stereo not given), the inhibition is 74%.
Turning to `CCCCN(CCCC)C(=O)Nc1cccc(Br)c1`, the inhibition was determined as 86%.

Another assay has as its target T1, Sterol O-acyltransferase 1 (Rattus norvegicus). In words: In vitro percentage inhibition against acyl coenzyme A:cholesterol acyltransferase derived from rat adrenals. The note with it: concentration not given here. More on the design: concentration or dose not given beside the values. The essentials:
as §1
With `Cc1ccc(NC(=O)N(C(C)C)C(C)C)c(C)c1`, the inhibition was -1%.
In the case of `CCCCN(CCCC)C(=O)Nc1cc(Cl)c(Cl)cc1Cl`, the inhibition amounted to 62%.
Same read-out and setting: the result for `CCCCN(CCCC)C(=O)Nc1ccc(OC)cc1` reads 59%.
With `O=C(Nc1ccccc1Cl)N(Cc1ccccc1)Cc1ccccc1`, the inhibition turned out to be 88%.
On the same count and under the same terms, as for `Cc1ccc(NC(=O)N(CC(C)C)CC(C)C)c(C)c1`, the figure is 80%; as for `CCCCN(CCCC)C(=O)Nc1ccc(C)cc1`, 80%; as for `CCCCN(Cc1ccccc1)C(=O)Nc1cccc(Cl)c1OC`, 85%.
On the same count and under the same terms, the result for `O=C(O)c1ccc(NC(=O)N(Cc2ccccc2)Cc2ccccc2)cc1` reads 14%.
The same measure, in the same setting: the result for `CCCCN(Cc1ccccc1)C(=O)Nc1c(Cl)cc(Cl)cc1Cl` reads 88%.
In the case of `CCCCN(CCCC)C(=O)Nc1ccccc1Br`, the inhibition was 51%.
Turning to `CCCCN(Cc1ccccc1)C(=O)Nc1cc(C)ccc1C`, the inhibition was 93%.
On to `CCN(CC)C(=O)Nc1ccc(C)cc1C`, for which the inhibition was 18%.
Regarding `COc1ccc(OC)c(NC(=O)N(Cc2ccccc2)Cc2ccccc2)c1`, the inhibition was found to be 88%.
Same read-out and setting: the result for `O=C(Nc1ccc(Br)cc1)N(Cc1ccccc1)Cc1ccccc1` reads 80%.
On the same count and under the same terms, the result for `CCCCN(CCCC)C(=O)Nc1ccc(C(C)C)cc1` reads 76%; that for `CCCCN(Cc1ccccc1)C(=O)Nc1cc(Cl)ccc1O`, 86%; that for `CCCCN(C)C(=O)Nc1ccc(Cl)c(Cl)c1`, 64%.
Same read-out and setting: the result for `CCCCN(CCCC)C(=O)Nc1c(C)cc(C)cc1C` reads 74%.
`O=C(Nc1cccc([N+](=O)[O-])c1)N(Cc1ccccc1)Cc1ccccc1`: the inhibition came out at 81%.
On to `CCCCN(CCCC)C(=O)Nc1ccc(Cl)cc1C`, for which the inhibition stood at 88%.
The same measure, in the same setting: the result for `Cc1ccc(NC(=O)N(C)C)c(C)c1` reads -7%; that for `CCCCN(Cc1ccccc1)C(=O)Nc1ccccc1C`, 79%; that for `COc1ccc(NC(=O)N(Cc2ccccc2)Cc2ccccc2)cc1`, 72%.
Take `CCCN(CCC)C(=O)Nc1ccc(C)cc1C`: the inhibition was 8%.
Regarding `CCCCOc1ccc(NC(=O)N(Cc2ccccc2)Cc2ccccc2)cc1`, the inhibition worked out at 90%.
With `CCCCN(Cc1ccccc1)C(=O)Nc1cccc(C(F)(F)F)c1`, the inhibition is 86%.
`Cc1cccc(NC(=O)N(Cc2ccccc2)Cc2ccccc2)c1`: the inhibition was 89%.
Turning to `CCCCN(CCCC)C(=O)Nc1cccc(C)c1C`, the inhibition was 88%.
As for `CCCCN(CCCC)C(=O)Nc1c(C)cccc1C`, the inhibition amounted to 85%.
In the case of `Cc1ccc(NC(=O)N(C2CCCC2)C2CCCC2)c(C)c1`, the inhibition came out at 90%.
With `CCCCN(Cc1ccccc1)C(=O)Nc1cccc(C)c1C`, the inhibition amounted to 86%.
Regarding `CC(=O)c1cccc(NC(=O)N(Cc2ccccc2)Cc2ccccc2)c1`, the inhibition stood at 81%.
`CCCCN(CCCC)C(=O)Nc1cccc(SC)c1`: the inhibition was determined as 85%.
As to `CCCCN(Cc1ccccc1)C(=O)Nc1ccc(C)c(C)c1`, the inhibition is 87%.
On to `CCCCN(Cc1ccccc1)C(=O)Nc1ccc(Cl)c(Cl)c1`, for which the inhibition turned out to be 96%.
Same read-out and setting: as for `O=C(Nc1ccccc1Br)N(Cc1ccccc1)Cc1ccccc1`, the figure is 94%; as for `CCCCN(Cc1ccccc1)C(=O)Nc1cc(Cl)ccc1OC`, 81%.
Regarding `COc1cccc(NC(=O)N(Cc2ccccc2)Cc2ccccc2)c1`, the inhibition stood at 87%.
Still for that read-out and setting: the result for `Cc1ccccc1NC(=O)N(Cc1ccccc1)Cc1ccccc1` reads 77%; that for `O=C(Nc1ccc(I)cc1)N(Cc1ccccc1)Cc1ccccc1`, 85%.
Same read-out and setting: the result for `O=C(Nc1ccc(Br)cc1Br)N(Cc1ccccc1)c1ccccc1` reads 82%; that for `C=CCN(CC=C)C(=O)Nc1ccc(C)cc1C`, 43%.
Still for that read-out and setting: as for `CCCCN(Cc1ccccc1)C(=O)Nc1cc(OC)c(OC)c(OC)c1`, the figure is 74%; as for `CCCCN(Cc1ccccc1)C(=O)Nc1cccc(Cl)c1`, 89%; as for `O=C(Nc1ccc(Cl)cc1)N(Cc1ccccc1)Cc1ccccc1`, 78%.
As for `CCCCN(Cc1ccccc1)C(=O)Nc1cccc(C)c1`, the inhibition was 92%.
On the same count and under the same terms, the result for `CCCCN(CCCC)C(=O)Nc1ccc(F)cc1` reads 56%; that for `Cc1ccc(NC(=O)N(Cc2ccccc2)Cc2ccccc2)cc1`, 87%.
Same read-out and setting: the result for `CCCCN(CCCC)C(=O)Nc1cc(Cl)ccc1C` reads 75%.

The target is the same in the next assay. Nature of the assay: Liver hypolipidemic activity in rats. Type of assay: functional.
Conditions: not given
The essentials:
(§2)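 Male CD-1 Sprague-Dawley rats, 140–150 g, fed 1% cholesterol/0.5% cholic acid diet with compound admixed at 0.01% (about 10 mg/kg/day) for 7 days. Serum and liver cholesterol measured by Technicon autoanalyzer methods; expressed as percent of control.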
In the case of `CCCCN(CCCC)C(=O)Nc1cc(Cl)c(Cl)cc1Cl`, the LS came to 103%.
The same measure, in the same setting: the result for `CCCCN(CCCC)C(=O)Nc1ccc(OC)cc1` reads 109%; that for `CCCCN(Cc1ccccc1)C(=O)Nc1c(Cl)cc(Cl)cc1Cl`, 32%; that for `CCCCN(Cc1ccccc1)C(=O)Nc1ccc(C(=O)O)cc1C`, 88%.
On the same count and under the same terms, the result for `CCCCN(Cc1ccccc1)C(=O)Nc1ccccc1C` reads 137%; that for `CCCCN(Cc1ccccc1)C(=O)Nc1cccc(C(F)(F)F)c1`, 104%; that for `Cc1ccc(NC(=O)N(C2CCCC2)C2CCCC2)c(C)c1`, 113%.

A further assay has the same target. In words: Serum hypolipidemic activity in rats. Type of assay: functional.
Conditions: not given
Put shortly: as §2
On to `CCCCN(CCCC)C(=O)Nc1cc(Cl)c(Cl)cc1Cl`, for which the SS came to 111%.
Same read-out and setting: as for `CCCCN(CCCC)C(=O)Nc1ccc(OC)cc1`, the figure is 127%; as for `CCCCN(Cc1ccccc1)C(=O)Nc1c(Cl)cc(Cl)cc1Cl`, 48%; as for `CCCCN(Cc1ccccc1)C(=O)Nc1ccc(C(=O)O)cc1C`, 76%.
In the case of `CCCCN(Cc1ccccc1)C(=O)Nc1ccccc1C`, the SS was 109%.
Same read-out and setting: as for `CCCCN(Cc1ccccc1)C(=O)Nc1cccc(C(F)(F)F)c1`, the figure is 84%; as for `Cc1ccc(NC(=O)N(C2CCCC2)C2CCCC2)c(C)c1`, 98%.
